According to ChEMBL document CHEMBL4270612, “Discovery of dual GyrB/ParE inhibitors active against Gram-negative bacteria” (Eur J Med Chem, 2018):
In brackets after ≈: the same amount, converted by molar mass.

What was measured:
[1] = system: Pseudomonas aeruginosa; test: Antibacterial activity against Pseudomonas aeruginosa PAO1 after 24 hrs by broth microdilution method; type: functional; conditions: PAO1, 24 h
Outline: (§1)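 Broth microdilution per CLSI. Bacterial suspension adjusted to 1×10^6 CFU/mL in cation-adjusted Mueller–Hinton broth and mixed 1:1 with 2-fold serial compound dilutions. Final DMSO 2.5% v/v. Plates incubated at 35 °C with shaking at 140 rpm for 24 h.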

[2] = system: Escherichia coli; test: Antibacterial activity against Escherichia coli after 24 hrs by broth microdilution method; type: functional; outline: as §1
[3] = system: Escherichia coli; test: Antibacterial activity against tolC deficient Escherichia coli after 24 hrs by broth microdilution method; type: functional
Outline: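 Broth microdilution per CLSI guidelines. Inoculum adjusted to 1×10^6 CFU/mL in cation-adjusted Mueller–Hinton broth, added 1:1 to 2-fold serial compound dilutions; final DMSO 2.5% v/v. Plates incubated 35 °C, 140 rpm, 24 h.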

[4] = Dissociation constant, acidic pKa of compound by pH metric method; type: physicochemical
Outline: (§2)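 Potentiometric (pH-metric) titration on an automated titrator, Gold Standard pH metric assay, run in triplicate.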

[5] = target: DNA topoisomerase 4 subunit B (Escherichia coli K-12, UniProt P20083); test: Inhibition of Escherichia coli ParE
Chain of DNA topoisomerase 4 subunit B (P20083 whole entry, the tested form may be a part): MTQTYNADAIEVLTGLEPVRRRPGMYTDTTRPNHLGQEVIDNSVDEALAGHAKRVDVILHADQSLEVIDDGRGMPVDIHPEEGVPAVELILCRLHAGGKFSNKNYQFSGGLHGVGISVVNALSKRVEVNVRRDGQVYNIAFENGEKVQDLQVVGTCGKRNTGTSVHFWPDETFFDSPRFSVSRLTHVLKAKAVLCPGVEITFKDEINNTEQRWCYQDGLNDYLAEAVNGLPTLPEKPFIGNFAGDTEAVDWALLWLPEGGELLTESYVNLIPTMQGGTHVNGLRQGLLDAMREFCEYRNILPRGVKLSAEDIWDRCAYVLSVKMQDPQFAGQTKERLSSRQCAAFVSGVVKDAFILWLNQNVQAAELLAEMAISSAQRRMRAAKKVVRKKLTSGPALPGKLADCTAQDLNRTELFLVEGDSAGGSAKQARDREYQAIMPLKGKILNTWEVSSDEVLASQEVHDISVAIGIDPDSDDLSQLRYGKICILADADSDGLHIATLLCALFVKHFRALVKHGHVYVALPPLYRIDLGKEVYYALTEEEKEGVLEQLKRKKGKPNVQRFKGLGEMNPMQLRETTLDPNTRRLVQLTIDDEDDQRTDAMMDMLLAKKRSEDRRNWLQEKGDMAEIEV

[6] = target: DNA gyrase subunit B (Escherichia coli, UniProt P0AES6); test: Inhibition of Escherichia coli GyrB (1 to 220 residues) expressed in Escherichia coli BL21(DE3)
[7] = Dissociation constant, basic pKa of compound by pH metric method; type: physicochemical; outline: as §2
[8] = system: Pseudomonas aeruginosa; test: Antibacterial activity against Pseudomonas aeruginosa harboring MexABCDXY deletion mutant after 24 hrs by broth microdilution method; type: functional
Outline: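 Broth microdilution per CLSI. Bacterial suspensions adjusted to 1×10^6 CFU/mL in cation-adjusted Mueller–Hinton broth, mixed 1:1 with 2-fold serial compound dilutions (final DMSO 2.5% v/v). Incubation 35 °C, 140 rpm, 24 h.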

[9] = Growth inhibition of human A549 cells; type: cell-based
[10] = Dissociation constant, pKa of compound by pH metric method; type: physicochemical; outline: as §2
[11] = system: Acinetobacter baumannii; test: Antibacterial activity against Acinetobacter baumannii ARC3486 after 24 hrs by broth microdilution method; type: functional; conditions: ARC3486, 24 h; outline: as §1
[12] = system: Pseudomonas aeruginosa; test: Antibacterial activity against Pseudomonas aeruginosa ARC3505 after 24 hrs by broth microdilution method; type: functional; conditions: ARC3505, 24 h; outline: as §1
[13] = system: Pseudomonas aeruginosa; test: Antibacterial activity against Pseudomonas aeruginosa ARC3607 after 24 hrs by broth microdilution method; type: functional; conditions: ARC3607, 24 h; outline: as §1
[14] = system: Pseudomonas aeruginosa; test: Antibacterial activity against Pseudomonas aeruginosa ARC3729 after 24 hrs by broth microdilution method; type: functional; conditions: ARC3729, 24 h; outline: as §1
[15] = system: Pseudomonas aeruginosa; test: Antibacterial activity against Pseudomonas aeruginosa ARC3611 after 24 hrs by broth microdilution method; type: functional; conditions: ARC3611, 24 h; outline: as §1
[16] = system: Pseudomonas aeruginosa; test: Antibacterial activity against Pseudomonas aeruginosa ARC3916 after 24 hrs by broth microdilution method; type: functional; conditions: ARC3916, 24 h; outline: as §1
[17] = system: Acinetobacter baumannii; test: Antibacterial activity against Acinetobacter baumannii ARC3658 after 24 hrs by broth microdilution method; type: functional; conditions: ARC3658, 24 h; outline: as §1
[18] = system: Acinetobacter baumannii; test: Antibacterial activity against Acinetobacter baumannii ARC3495 after 24 hrs by broth microdilution method; type: functional; conditions: ARC3495, 24 h; outline: as §1
[19] = system: Acinetobacter baumannii; test: Antibacterial activity against Acinetobacter baumannii ARC3657 after 24 hrs by broth microdilution method; type: functional; conditions: ARC3657, 24 h; outline: as §1
[20] = system: Pseudomonas aeruginosa; test: Antibacterial activity against Pseudomonas aeruginosa ARC3509 after 24 hrs by broth microdilution method; type: functional; conditions: ARC3509, 24 h; outline: as §1
[21] = system: Pseudomonas aeruginosa; test: Antibacterial activity against Pseudomonas aeruginosa ARC3506 after 24 hrs by broth microdilution method; type: functional; conditions: ARC3506, 24 h; outline: as §1
[22] = system: Pseudomonas aeruginosa; test: Antibacterial activity against Pseudomonas aeruginosa ARC3504 after 24 hrs by broth microdilution method; type: functional; conditions: ARC3504, 24 h; outline: as §1
[23] = system: Pseudomonas aeruginosa; test: Antibacterial activity against Pseudomonas aeruginosa ARC3606 after 24 hrs by broth microdilution method; type: functional; conditions: ARC3606, 24 h; outline: as §1
[24] = system: Acinetobacter baumannii; test: Antibacterial activity against Acinetobacter baumannii ARC2674 after 24 hrs by broth microdilution method; type: functional; conditions: ARC2674, 24 h; outline: as §1
[25] = system: Acinetobacter baumannii; test: Antibacterial activity against Acinetobacter baumannii ARC3513 after 24 hrs by broth microdilution method; type: functional; conditions: ARC3513, 24 h; outline: as §1
[26] = system: Pseudomonas aeruginosa; test: Antibacterial activity against Pseudomonas aeruginosa ARC4060 after 24 hrs by broth microdilution method; type: functional; conditions: ARC4060, 24 h; outline: as §1
[27] = system: Acinetobacter baumannii; test: Antibacterial activity against Acinetobacter baumannii ARC3493 after 24 hrs by broth microdilution method; type: functional; conditions: ARC3493, 24 h; outline: as §1
[28] = system: Acinetobacter baumannii; test: Antibacterial activity against Acinetobacter baumannii ARC3489 after 24 hrs by broth microdilution method; type: functional; conditions: ARC3489, 24 h; outline: as §1
[29] = system: Acinetobacter baumannii; test: Antibacterial activity against Acinetobacter baumannii ARC2779 after 24 hrs by broth microdilution method; type: functional; conditions: ARC2779, 24 h; outline: as §1
[30] = system: Pseudomonas aeruginosa; test: Antibacterial activity against Pseudomonas aeruginosa ARC003 after 24 hrs by broth microdilution method; type: functional; conditions: ARC003, 24 h; outline: as §1
[31] = system: Pseudomonas aeruginosa; test: Antibacterial activity against Pseudomonas aeruginosa ARC3612 after 24 hrs by broth microdilution method; type: functional; conditions: ARC3612, 24 h; outline: as §1
[32] = system: Acinetobacter baumannii; test: Antibacterial activity against Acinetobacter baumannii ARC2728 after 24 hrs by broth microdilution method; type: functional; conditions: ARC2728, 24 h; outline: as §1
[33] = system: Acinetobacter baumannii; test: Antibacterial activity against Acinetobacter baumannii ARC3659 after 24 hrs by broth microdilution method; type: functional; conditions: ARC3659, 24 h; outline: as §1
[34] = system: Acinetobacter baumannii; test: Antibacterial activity against Acinetobacter baumannii ARC2782 after 24 hrs by broth microdilution method; type: functional; conditions: ARC2782, 24 h; outline: as §1
[35] = system: Acinetobacter baumannii; test: Antibacterial activity against Acinetobacter baumannii ARC3485 after 24 hrs by broth microdilution method; type: functional; conditions: ARC3485, 24 h; outline: as §1
[36] = system: Acinetobacter baumannii; test: Antibacterial activity against Acinetobacter baumannii ARC3882 after 24 hrs by broth microdilution method; type: functional; conditions: ARC3882, 24 h; outline: as §1
[37] = system: Acinetobacter baumannii; test: Antibacterial activity against Acinetobacter baumannii ARC3515 after 24 hrs by broth microdilution method; type: functional; conditions: ARC3515, 24 h; outline: as §1

`CCNC(=O)Nc1cc(-c2nc(C(F)(F)F)cs2)c(-c2cc(-c3nnn[nH]3)cnc2N2C3CCC2CN(C)C3)cn1` gave an MIC [1] of over 50 µg/mL, an MIC [2] of over 50 µg/mL and an MIC [3] of 36 µg/mL (≈ 61.5 µM). For the same compound, the pKa [4] was 3.6, the IC50 [5] was 4 nM and the IC50 [6] was 9 nM. The pKa [7] was 7.8 and the MIC [8] was over 50 µg/mL.

Work on `CCNC(=O)Nc1cc(-c2nc(C(F)(F)F)cs2)c(-c2cc3ncccc3nc2N2CCC(N)CC2)cn1` yielded an MIC [1] of 67.8 µg/mL (≈ 125 µM), an MIC [2] of 16.8 µg/mL (≈ 31 µM) and a GI50 [9] of over 50000 nM. The pKa [10] was 9.3, the MIC [3] was 0.54 µg/mL (≈ 0.995 µM) and the IC50 [5] was 49 nM. For the same compound, the IC50 [6] was 6 nM and the MIC [8] was 0.54 µg/mL (≈ 0.995 µM).

Compound `CCNC(=O)Nc1cc(-c2nc(C(F)(F)F)cs2)c(-c2cc(-c3n[nH]c(=O)o3)cnc2N2[C@@H]3CC[C@H]2C[C@@H](N)C3)cn1` has an MIC [1] of over 50 µg/mL, an MIC [2] of over 50 µg/mL and an MIC [3] of 4.8 µg/mL (≈ 7.98 µM). The pKa [4] was 6.8, the IC50 [5] was 12 nM and the IC50 [6] was 4 nM. The pKa [7] was 9.5 and the MIC [8] was 0.6 µg/mL (≈ 0.997 µM).

With `C[C@@H](O)[C@H]1C(=O)N2C(C(=O)O)=C(S[C@@H]3CN[C@H](C(=O)N(C)C)C3)[C@H](C)[C@H]12` [MEROPENEM] the MIC [11] was over 64 µg/mL, the MIC [12] was 2 µg/mL (≈ 5.22 µM) and the MIC [13] was 8 µg/mL (≈ 20.9 µM). For the same compound, the MIC [14] was 32 µg/mL (≈ 83.4 µM), the MIC [15] was 4 µg/mL (≈ 10.4 µM) and the MIC [16] was 32 µg/mL (≈ 83.4 µM). The MIC [17] was 32 µg/mL (≈ 83.4 µM), the MIC [18] was over 64 µg/mL and the MIC [19] was 1 µg/mL (≈ 2.61 µM). It also gave an MIC [20] of 16 µg/mL (≈ 41.7 µM), an MIC [21] of 8 µg/mL (≈ 20.9 µM) and an MIC [22] of 4 µg/mL (≈ 10.4 µM). For the same compound, the MIC [23] was 4 µg/mL (≈ 10.4 µM), the MIC [24] was 16 µg/mL (≈ 41.7 µM) and the MIC [25] was 32 µg/mL (≈ 83.4 µM). It also gave an MIC [26] of 16 µg/mL (≈ 41.7 µM), an MIC [27] of over 64 µg/mL and an MIC [28] of 4 µg/mL (≈ 10.4 µM). It also gave an MIC [29] of 16 µg/mL (≈ 41.7 µM), an MIC [30] of 0.25 µg/mL (≈ 0.652 µM) and an MIC [31] of 32 µg/mL (≈ 83.4 µM). The MIC [32] was 0.25 µg/mL (≈ 0.652 µM), the MIC [33] was 16 µg/mL (≈ 41.7 µM) and the MIC [34] was 16 µg/mL (≈ 41.7 µM). The MIC [35] was 32 µg/mL (≈ 83.4 µM), the MIC [36] was over 64 µg/mL and the MIC [37] was 4 µg/mL (≈ 10.4 µM).
